Values after ≈ are worked out from the molar mass of the structure shown.
Key:
Type in all cases: functional
[1] = test system: Candida parapsilosis; test: In vitro antifungal activity against Candida parapsilosis; settings: Lodderomyces parapsilosis
Outline: (§1)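 NCCLS broth serial dilution in 96-well plates with RPMI 1640 buffered with 0.165 M MOPS. Compounds were dissolved in DMSO and diluted in medium. Yeasts were incubated at 35 °C and read at 24 h. MIC is the lowest concentration giving turbidity at ≤80% inhibition versus the growth control.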

[2] = test system: Aspergillus fumigatus; test: In vitro antifungal activity against Aspergillus fumigatus
Outline: (§2)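 Filamentous fungi were tested by NCCLS microdilution in RPMI 1640 buffered with 0.165 M MOPS. DMSO-dissolved compounds were serially diluted in medium. MIC was read at 7 days as the lowest concentration with turbidity at ≤80% inhibition versus the drug-free control.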

[3] = test system: Candida albicans; test: In vitro antifungal activity against Candida albicans; outline: as §1
[4] = test system: Sporothrix schenckii; test: In vitro antifungal activity against Sporothrix schenck ii; outline: as §2
[5] = test system: Trichophyton rubrum; test: In vitro antifungal activity against Trichophyton rubrum
Outline: (§3)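 Dermatophytes tested by NCCLS serial dilution in 96-well plates, in RPMI 1640 with 0.165 M MOPS. Compounds were prepared in DMSO and diluted in medium. Incubation was at 28 °C with reading at 7 days. MIC is the lowest concentration giving turbidity at ≤80% inhibition of control growth.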

[6] = test system: Cryptococcus neoformans; test: In vitro antifungal activity against Cryptococcus neoformans
Outline: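 Microdilution MIC per NCCLS in MOPS (0.165 M)-buffered RPMI 1640. DMSO solutions were serially diluted in growth medium. Incubated at 35 °C as a yeast, with growth read at 72 h.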

[7] = test system: Microsporum canis; test: In vitro antifungal activity against Microsporum canis; outline: as §3
[8] = test system: Fonsecaea pedrosoi; test: In vitro antifungal activity against Fonsecaea pedrosoi; outline: as §2

| SMILES | MIC [1] [mg/L] | MIC [2] [mg/L] | MIC [3] [mg/L] | MIC [4] [mg/L] | MIC [5] [mg/L] | MIC [6] [mg/L] | MIC [7] [mg/L] | MIC [8] [mg/L] |
| --- | --- | --- | --- | --- | --- | --- | --- | --- |
| CCCCCC1(C)CC(=O)c2ccc(O)cc2O1 (stereo not drawn) | 160 (≈ 644 µM) | 160 (≈ 644 µM) | 320 (≈ 1290 µM) | 80 (≈ 322 µM) | 20 (≈ 80.5 µM) | 160 (≈ 644 µM) | 40 (≈ 161 µM) | 80 (≈ 322 µM) |
| CCCCCCCC1(C)CC(O)c2ccc(O)cc2O1 (stereo not drawn) | 20 (≈ 71.8 µM) | 80 (≈ 287 µM) | 40 (≈ 144 µM) | 40 (≈ 144 µM) | 20 (≈ 71.8 µM) | 40 (≈ 144 µM) | 2.5 (≈ 8.98 µM) | 80 (≈ 287 µM) |
| CC(C)=CCCC1(C)CC(=O)c2ccc(O)cc2O1 (stereo not drawn) | 80 (≈ 307 µM) | 80 (≈ 307 µM) | 160 (≈ 615 µM) | 160 (≈ 615 µM) | 80 (≈ 307 µM) | 160 (≈ 615 µM) | 40 (≈ 154 µM) | 160 (≈ 615 µM) |
| CC(C)=CCCC1(C)CC(O)c2ccc(O)cc2O1 (stereo not drawn) | 80 (≈ 305 µM) | 160 (≈ 610 µM) | 80 (≈ 305 µM) | 80 (≈ 305 µM) | 80 (≈ 305 µM) | 160 (≈ 610 µM) | 10 (≈ 38.1 µM) | 160 (≈ 610 µM) |
| CC(C)CC1(C)CC(=O)c2ccc(O)cc2O1 (stereo not drawn) | 320 (≈ 1370 µM) | 160 (≈ 683 µM) | > 320 | 320 (≈ 1370 µM) | 160 (≈ 683 µM) | 320 (≈ 1370 µM) | 40 (≈ 171 µM) | 160 (≈ 683 µM) |
| CCCCCC1(C)CC(O)c2ccc(OC)cc2O1 (stereo not drawn) | 160 (≈ 605 µM) | 80 (≈ 303 µM) | 320 (≈ 1210 µM) | > 320 | 20 (≈ 75.7 µM) | 160 (≈ 605 µM) | 20 (≈ 75.7 µM) | > 320 |
| COc1ccc2c(c1)OC(C)(CCC=C(C)C)CC2=O (stereo not drawn) | > 320 | 160 (≈ 583 µM) | > 320 | 320 (≈ 1170 µM) | > 320 | > 320 | 80 (≈ 292 µM) | > 320 |
| CCCCCC1(C)CC(=O)c2ccc(OC)cc2O1 (stereo not drawn) | > 320 | 160 (≈ 610 µM) | > 320 | > 320 | > 320 | > 320 | 80 (≈ 305 µM) | > 320 |
| CCCCCCCC1(C)CC(=O)c2ccc(O)cc2O1 (stereo not drawn) | 160 (≈ 579 µM) | 160 (≈ 579 µM) | 160 (≈ 579 µM) | 40 (≈ 145 µM) | 40 (≈ 145 µM) | 80 (≈ 289 µM) | 80 (≈ 289 µM) | 80 (≈ 289 µM) |
| CCCCCCCC1(C)CC(=O)c2ccc(OC)cc2O1 (stereo not drawn) | 320 (≈ 1100 µM) | > 320 | > 320 | 40 (≈ 138 µM) | 320 (≈ 1100 µM) | > 320 | 40 (≈ 138 µM) | > 320 |
| CCCCCCCC1(C)C=Cc2ccc(OC)cc2O1 (stereo not drawn) | > 320 | > 320 | > 320 | > 320 | > 320 | > 320 | 320 (≈ 1170 µM) | > 320 |
| CCCCCC1(C)C=Cc2ccc(OC)cc2O1 (stereo not drawn) | > 320 | > 320 | > 320 | > 320 | > 320 | 320 (≈ 1300 µM) | 320 (≈ 1300 µM) | > 320 |
| COc1ccc2c(c1)OC(C)(CCC=C(C)C)C=C2 (stereo not drawn) | > 320 | > 320 | > 320 | 320 (≈ 1240 µM) | 40 (≈ 155 µM) | > 320 | 80 (≈ 310 µM) | > 320 |
| CCCCCC1(C)CC(O)c2ccc(O)cc2O1 (stereo not drawn) | 40 (≈ 160 µM) | 80 (≈ 320 µM) | 160 (≈ 639 µM) | 20 (≈ 79.9 µM) | 20 (≈ 79.9 µM) | 80 (≈ 320 µM) | 10 (≈ 39.9 µM) | 40 (≈ 160 µM) |
| COc1ccc2c(c1)OC(C)(CCC=C(C)C)CC2O (stereo not drawn) | 160 (≈ 579 µM) | 160 (≈ 579 µM) | > 320 | 320 (≈ 1160 µM) | 160 (≈ 579 µM) | 160 (≈ 579 µM) | 160 (≈ 579 µM) | 320 (≈ 1160 µM) |
| CCCCCCCCCC1(C)CC(=O)c2ccc(O)cc2O1 (stereo not drawn) | > 320 | 80 (≈ 263 µM) | > 320 | > 320 | > 320 | > 320 | 80 (≈ 263 µM) | > 320 |
| CCCCCCCC1(C)CC(O)c2ccc(OC)cc2O1 (stereo not drawn) | 160 (≈ 547 µM) | 80 (≈ 274 µM) | 320 (≈ 1090 µM) | 40 (≈ 137 µM) | 80 (≈ 274 µM) | 80 (≈ 274 µM) | 80 (≈ 274 µM) | 160 (≈ 547 µM) |
| CCCCCC1(C)C/C(=N/O)c2ccc(O)cc2O1 (stereo not drawn) | 40 (≈ 152 µM) | 80 (≈ 304 µM) | 160 (≈ 608 µM) | 40 (≈ 152 µM) | 5 (≈ 19 µM) | 40 (≈ 152 µM) | 5 (≈ 19 µM) | 40 (≈ 152 µM) |
| CC(C)=CCCC1(C)C/C(=N/O)c2ccc(O)cc2O1 (stereo not drawn) | 40 (≈ 145 µM) | 40 (≈ 145 µM) | 80 (≈ 291 µM) | 40 (≈ 145 µM) | 5 (≈ 18.2 µM) | 40 (≈ 145 µM) | 2.5 (≈ 9.08 µM) | 20 (≈ 72.6 µM) |
| CCCCCCCC1(C)C/C(=N/O)c2ccc(O)cc2O1 (stereo not drawn) | 20 (≈ 68.6 µM) | 10 (≈ 34.3 µM) | 40 (≈ 137 µM) | 10 (≈ 34.3 µM) | 2.5 (≈ 8.58 µM) | 20 (≈ 68.6 µM) | 0.625 (≈ 2.14 µM) | 40 (≈ 137 µM) |
| OC(Cn1cncn1)(Cn1cncn1)c1ccc(F)cc1F [FLUCONAZOLE] | 8 (≈ 26.1 µM) | 16 (≈ 52.2 µM) | 4 (≈ 13.1 µM) | 0.25 (≈ 0.816 µM) | 0.5 (≈ 1.63 µM) | 32 (≈ 104 µM) | 0.5 (≈ 1.63 µM) | 64 (≈ 209 µM) |
